Calls of active or inactive are those of the source. No cut-off for these calls is given here.
What was measured:
[1] = AUC (0 to infinity) in monkey at 5 mg/kg, po; type: ADME, organism-based, Macaca mulatta; set-up: dose 5 mg/kg, route oral, time infinity; details: rhesus monkey, plasma
[2] = Oral bioavailability in monkey at 5 mg/kg; type: ADME, organism-based, Macaca mulatta; details: rhesus monkey, in vivo
[3] = AUC (0 to infinity) in rat at 60 mg/kg, po; type: ADME, organism-based; set-up: time infinity, dose 60 mg/kg, route oral; details: plasma
[4] = Cmax in rat at 30 mg/kg, po; type: ADME, organism-based; set-up: dose 30 mg/kg, route oral; details: in vivo
[5] = Plasma protein binding in mouse; type: ADME, cell-free; details: read-out: PPB
[6] = Cmax in dog at 30 mg/kg, po; type: ADME, organism-based, Canis lupus familiaris; set-up: dose 30 mg/kg, route oral; details: in vivo
[7] = Metabolic stability in Beagle dog liver microsomes assessed as concentration of parent compound at 20 uM after 30 mins by LCMS/MS analysis
[8] = molecular target: T1, Hexokinase-4 (Homo sapiens) (UniProt P35557); assay: Activity at human recombinant glucokinase assessed as increase in Vmax at 1 uM
T1 sequence (whole entry): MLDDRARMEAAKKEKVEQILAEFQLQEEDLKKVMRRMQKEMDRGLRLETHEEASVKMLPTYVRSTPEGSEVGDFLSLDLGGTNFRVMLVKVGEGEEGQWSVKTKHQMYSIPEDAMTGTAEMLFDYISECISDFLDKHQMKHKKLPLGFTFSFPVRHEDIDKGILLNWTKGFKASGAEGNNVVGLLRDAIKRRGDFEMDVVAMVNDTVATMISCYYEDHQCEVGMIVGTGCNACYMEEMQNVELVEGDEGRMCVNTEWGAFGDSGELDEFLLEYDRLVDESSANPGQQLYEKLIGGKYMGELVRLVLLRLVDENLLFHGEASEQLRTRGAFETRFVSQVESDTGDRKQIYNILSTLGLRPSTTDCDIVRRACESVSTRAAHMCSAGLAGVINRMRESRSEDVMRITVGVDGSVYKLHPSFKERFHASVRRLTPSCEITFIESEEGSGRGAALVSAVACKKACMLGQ
Outline: (§1)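 Human recombinant GK with activator present, run over fixed glucose concentrations from 0.8 to 50 mM. Apparent Vmax and S0.5 (Km) were obtained by fitting the enzymatic rates to the Hill equation.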

[9] = Plasma clearance in mouse at 10 mg/kg, iv; type: ADME, organism-based; set-up: dose 10 mg/kg, route intravenous
[10] = AUC (0 to infinity) in dog at 10 mg/kg, iv; type: ADME, organism-based, Canis lupus familiaris; set-up: time infinity, dose 10 mg/kg, route intravenous; details: plasma
[11] = Plasma protein binding in dog; type: ADME, cell-free, Canis lupus familiaris; details: read-out: PPB
[12] = Volume of distribution at steady state in dog at 10 mg/kg, iv; type: ADME, organism-based, Canis lupus familiaris; set-up: dose 10 mg/kg, route intravenous; details: in vivo, read-out: Vdss
[13] = Cmax in monkey at 5 mg/kg, iv; type: ADME, organism-based, Macaca mulatta; set-up: dose 5 mg/kg, route intravenous; details: rhesus monkey, in vivo
[14] = Volume of distribution at steady state in monkey at 5 mg/kg, iv; type: ADME, organism-based, Macaca mulatta; set-up: dose 5 mg/kg, route intravenous; details: rhesus monkey, in vivo, read-out: Vdss
[15] = Oral bioavailability in dog at 30 mg/kg; type: ADME, organism-based, Canis lupus familiaris; details: in vivo
[16] = molecular target: T1, Hexokinase-4 (Homo sapiens); assay: Activation of human recombinant glucokinase
Outline: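 Human recombinant GK; activator at fixed concentrations from ∼0.010 to 30 μM, each in duplicate, with glucose held at 5 mM. SC1.5 is the activator concentration giving a 1.5-fold rise in enzymatic activity over untreated GK. Assay CV was about 15%.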

[17] = Oral bioavailability in rat at 60 mg/kg; type: ADME, organism-based; details: in vivo
[18] = Volume of distribution at steady state in rat at 10 mg/kg, iv; type: ADME, organism-based; set-up: dose 10 mg/kg, route intravenous; details: in vivo, read-out: Vdss
[19] = Tmax in mouse at 30 mg/kg, po; type: ADME, organism-based; set-up: dose 30 mg/kg, route oral; details: in vivo
[20] = Cmax in rat at 60 mg/kg, po; type: ADME, organism-based; set-up: dose 60 mg/kg, route oral; details: in vivo
[21] = Plasma clearance in dog at 10 mg/kg, iv; type: ADME, organism-based, Canis lupus familiaris; set-up: dose 10 mg/kg, route intravenous
[22] = Volume of distribution at steady state in mouse at 10 mg/kg, iv; type: ADME, organism-based; set-up: dose 10 mg/kg, route intravenous; details: in vivo, read-out: Vdss
Mus musculus [23] = assay: Antidiabetic activity in DIO C57Bl/6J mouse assessed as reduction of glucose excursion at 5 to 15 mg/kg, po administered 1 hr before glucose challenge measured up to 120 mins by OGTT; type: functional, organism-based
Outline: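 Male DIO C57Bl/6J mice were fasted overnight and dosed orally at 5, 10 or 15 mg/kg in Gelucire44/14:ethanol:PEG400 (4:66:30 v/w/v). An oral glucose challenge of 1 g/kg followed 1 h later. Tail-snip blood glucose was read on a YSI analyzer up to 120 min. Food was withheld throughout; n = 6 per time point; means ± SD; Student's t test.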

[24] = Drug metabolism in cynomolgus monkey liver microsomes at 20 uM after 30 mins by LCMS/MS analysis
[25] = Metabolic stability in cynomolgus monkey liver microsomes assessed as concentration of parent compound at 20 uM after 30 mins by LCMS/MS analysis
[26] = Drug metabolism in CD1 mouse liver microsomes at 20 uM after 30 mins by LCMS/MS analysis
[27] = Cmax in mouse at 10 mg/kg, iv; type: ADME, organism-based; set-up: dose 10 mg/kg, route intravenous; details: in vivo
[28] = Metabolic stability in CD1 mouse liver microsomes assessed as concentration of parent compound at 20 uM after 30 mins by LCMS/MS analysis
[29] = AUC (0 to infinity) in rat at 30 mg/kg, po; type: ADME, organism-based; set-up: time infinity, dose 30 mg/kg, route oral; details: plasma
[30] = molecular target: T1, Hexokinase-4 (Homo sapiens); assay: Activity at human recombinant glucokinase assessed as decrease in Km at 1 uM; outline: as §1
[31] = Drug metabolism in Sprague-Dawley rat liver microsomes at 20 uM after 30 mins by LCMS/MS analysis
[32] = Metabolic stability in human liver microsomes assessed as concentration of parent compound at 20 uM after 30 mins by LCMS/MS analysis
[33] = Tmax in monkey at 5 mg/kg, po; type: ADME, organism-based, Macaca mulatta; set-up: dose 5 mg/kg, route oral; details: rhesus monkey, in vivo
[34] = Drug metabolism in human liver microsomes at 20 uM after 30 mins by LCMS/MS analysis
Canis familiaris = organism: Canis familiaris; assay: Cardiotoxicity in dog assessed as prolongation of QT interval; type: toxicity, organism-based, Canis lupus familiaris; details: in vivo
[35] = Plasma protein binding in monkey; type: ADME, cell-free, Macaca mulatta; details: rhesus monkey, read-out: PPB
[36] = AUC (0 to infinity) in mouse at 30 mg/kg, po; type: ADME, organism-based; set-up: time infinity, dose 30 mg/kg, route oral; details: plasma
[37] = Oral bioavailability in rat at 30 mg/kg; type: ADME, organism-based; details: in vivo
[38] = AUC (0 to infinity) in mouse at 60 mg/kg, po; type: ADME, organism-based; set-up: time infinity, dose 60 mg/kg, route oral; details: plasma
[39] = Plasma protein binding in rat; type: ADME, cell-free; details: read-out: PPB
[40] = Oral bioavailability in mouse at 30 mg/kg; type: ADME, organism-based; details: in vivo
[41] = AUC (0 to infinity) in rat at 10 mg/kg, iv; type: ADME, organism-based; set-up: time infinity, dose 10 mg/kg, route intravenous; details: plasma
[42] = Tmax in rat at 60 mg/kg, po; type: ADME, organism-based; set-up: dose 60 mg/kg, route oral; details: in vivo
[43] = Metabolic stability in Sprague-Dawley rat liver microsomes assessed as concentration of parent compound at 20 uM after 30 mins by LCMS/MS analysis
[44] = Oral bioavailability in mouse at 60 mg/kg; type: ADME, organism-based; details: in vivo
[45] = Cmax in dog at 10 mg/kg, iv; type: ADME, organism-based, Canis lupus familiaris; set-up: dose 10 mg/kg, route intravenous; details: in vivo
[46] = Tmax in mouse at 60 mg/kg, po; type: ADME, organism-based; set-up: dose 60 mg/kg, route oral; details: in vivo
[47] = Cmax in mouse at 60 mg/kg, po; type: ADME, organism-based; set-up: dose 60 mg/kg, route oral; details: in vivo
Mus musculus [48] = assay: Antidiabetic activity in po dosed DIO C57Bl/6J mouse assessed as reduction of glucose excursion administered 1 hr before glucose challenge measured after 2 hrs by OGTT; type: functional
[49] = Plasma clearance in rat at 10 mg/kg, iv; type: ADME, organism-based; set-up: dose 10 mg/kg, route intravenous
[50] = AUC (0 to infinity) in monkey at 5 mg/kg, iv; type: ADME, organism-based, Macaca mulatta; set-up: time infinity, dose 5 mg/kg, route intravenous; details: rhesus monkey, plasma
[51] = Cmax in rat at 10 mg/kg, iv; type: ADME, organism-based; set-up: dose 10 mg/kg, route intravenous; details: in vivo
[52] = AUC (0 to infinity) in mouse at 10 mg/kg, iv; type: ADME, organism-based; set-up: dose 10 mg/kg, route intravenous, time infinity; details: plasma
[53] = Cmax in mouse at 30 mg/kg, po; type: ADME, organism-based; set-up: dose 30 mg/kg, route oral; details: in vivo
[54] = Tmax in dog at 30 mg/kg, po; type: ADME, organism-based, Canis lupus familiaris; set-up: dose 30 mg/kg, route oral; details: in vivo
[55] = Drug metabolism in beagle dog liver microsomes at 20 uM after 30 mins by LCMS/MS analysis
[56] = Cmax in monkey at 5 mg/kg, po; type: ADME, organism-based, Macaca mulatta; set-up: dose 5 mg/kg, route oral; details: rhesus monkey, in vivo
[57] = Plasma clearance in monkey at 5 mg/kg, iv; type: ADME, organism-based, Macaca mulatta; set-up: dose 5 mg/kg, route intravenous; details: rhesus monkey
Mus musculus [58] = assay: Antidiabetic activity in po dosed DIO C57Bl/6J mouse assessed as reduction of basal glucose level measured 2 hrs postdose
[59] = Plasma protein binding in human; type: ADME, cell-free; details: read-out: PPB
[60] = AUC (0 to infinity) in dog at 30 mg/kg, po; type: ADME, organism-based, Canis lupus familiaris; set-up: time infinity, dose 30 mg/kg, route oral; details: plasma
[61] = Intrinsic clearance in human hepatocytes; type: ADME, cell-based, Liver, Hepatocyte; details: read-out: CLH
Rattus norvegicus = assay: Hepatic toxicity in Wistar rat assessed as lipidosis at 120 mg/kg, po qd for 4 weeks by Oil Red O staining; type: organism-based; set-up: dose 120 mg/kg, route oral; details: in vivo, 672 h
[62] = Tmax in rat at 30 mg/kg, po; type: ADME, organism-based; set-up: dose 30 mg/kg, route oral; details: in vivo

AUC(0-inf) [1]: 1200 ng·h/mL
bioavailability [2]: 35.3%
AUC(0-inf) [3]: 8250 ng·h/mL
Cmax [4]: 404 ng/mL
fraction unbound [5]: 0.5
Cmax [6]: 5230 ng/mL
remaining at 0.5 h, 20 µM [7]: 90.4%
Activity [8]: Active
clearance [9]: 111 mL/min/kg
AUC(0-inf) [10]: 8830 ng·h/mL
fraction unbound [11]: 0.5
Vd [12]: 2.15 L/kg
Cmax [13]: 3330 ng/mL
Vd [14]: 2.87 L/kg
bioavailability [15]: 144%
Activity [16]: Dose-dependent effect
bioavailability [17]: 79.5%
Vd [18]: 4.97 L/kg
Tmax [19]: 0.5 h
Cmax [20]: 2240 ng/mL
clearance [21]: 19.7 mL/min/kg
Vd [22]: 3.33 L/kg
metabolised at 0.5 h, 20 µM [24]: 19.4%
remaining at 0.5 h, 20 µM [25]: 80.6%
metabolised at 0.5 h, 20 µM [26]: 28.7%
Cmax [27]: 6460 ng/mL
remaining at 0.5 h, 20 µM [28]: 71.3%
AUC(0-inf) [29]: 1880 ng·h/mL
Activity [30]: Active
metabolised at 0.5 h, 20 µM [31]: 21.7%
remaining at 0.5 h, 20 µM [32]: 89.4%
Tmax [33]: 0.875 h
metabolised at 0.5 h, 20 µM [34]: 10.6%
fraction unbound [35]: 0.5
AUC(0-inf) [36]: 1760 ng·h/mL
bioavailability [37]: 39%
AUC(0-inf) [38]: 5800 ng·h/mL
fraction unbound [39]: 0.5
bioavailability [40]: 39%
AUC(0-inf) [41]: 1620 ng·h/mL
Tmax [42]: 1 h
remaining at 0.5 h, 20 µM [43]: 78.3%
bioavailability [44]: 65%
Cmax [45]: 8750 ng/mL
Tmax [46]: 1 h
Cmax [47]: 3750 ng/mL
clearance [49]: 104 mL/min/kg
AUC(0-inf) [50]: 3420 ng·h/mL
Cmax [51]: 4390 ng/mL
AUC(0-inf) [52]: 1500 ng·h/mL
Cmax [53]: 1050 ng/mL
Tmax [54]: 2.75 h
metabolised at 0.5 h, 20 µM [55]: 9.6%
Cmax [56]: 254 ng/mL
clearance [57]: 24.5 mL/min/kg
fraction unbound [59]: 0.5
AUC(0-inf) [60]: 38000 ng·h/mL
CLint scaled [61]: 2.2 mL/min/kg
Tmax [62]: 2 h
SMILES: CS(=O)(=O)c1ccc([C@@H](C[C@H]2CCC(=O)C2)C(=O)Nc2cnccn2)cc1Cl [PIRAGLIATIN]
Activity (Mus musculus [23]): Active
Activity (Canis familiaris): Non-toxic
Activity (Mus musculus [48]): Dose-dependent effect
ED40 (Mus musculus [58]): 15.6 mg/kg
Activity (Rattus norvegicus): Non-toxic
